SIRT5 inh = inhibitors of human sirtuin-5 desuccinylase; Q9NXA8; Purified SirT5, succinyl-peptide AMC, trypsin-coupled fluorescence; inhibition, % at 15 µM; 330,000 compounds, 1.1% hits; AID 652115; in the data active = inhibition above about 15%; inconclusive = no clear call, values can overlap the other calls
MLL AF4-AF9 inh = MLL-AF4/AF9 protein interaction inhibition; AlphaScreen, biotin-AF4 peptide binding to FLAG-AF9; inhibition, % at 10 µM; P42568; 350,000 compounds, 0.47% hits;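 active = every replicate reaching a set inhibition limit, whatever the replicate mean, cut at about 25% in these data; inconclusive = mean inhibition reaches that limit but some replicates miss it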
E-sel inducer = induces E-selectin expression in human endothelial cells; P16581; HUVEC E-selectin immunofluorescence imaging; normalized: neutral wells 0, TNF-alpha wells 100; activation, % at 7.58 µM; 260,000 compounds, 0.37% hits;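 active = mean E-selectin-positive cell signal at least 10% of the positive control, reached in at least 60% of replicates, without over 20% cell loss; inconclusive = no rule given, readout overlaps actives, possibly toxicity-flagged; inactive = the rest, including those meeting only one limit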
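Read-out basis: % PE-positive cells; Test system: HUVEC primary endothelial cells; Technique: immunofluorescence imaging; Dosing: single-point compound dose.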
S100A4 MyoIIA = blocks human S100A4 binding to myosin IIA peptide | P26447 | S100A4/TAMRA-MyoIIA peptide fluorescence polarization | inhibition, % at 10.7 µM | 360,000 compounds, 0.14% hits;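 active = mean inhibition of at least 70% across replicates, with every replicate also reaching that level; inconclusive = mean inhibition reaches 70% but some replicates fall short; inactive = mean inhibition below 70%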
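Test system – S100A4 monomer (human) · Compound – single-point compound testing · Schedule – 5 min incubation before reading · Probe or stimulus – TAMRA-labelled myosin IIA heavy-chain peptide probe, 5 nM · Benchmarks – neutral control DMSO, positive control TFP · Medium – Calcium-containing HEPES buffer, pH 7.2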
ERAP1 inh = ERAP1 (human) enzyme inhibition; inhibition, % at 10.7 µM; AID 652197; Q9NZ08; recombinant ERAP1, Leu-AMC fluorescence, 60 min; 340,000 compounds, 0.15% hits;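 active = mean replicate inhibition of at least 30%, or all replicates individually reaching that 30% level; inactive = mean below 30% and not every replicate reaching it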
Target sequence (Q9NZ08 whole entry, looked up): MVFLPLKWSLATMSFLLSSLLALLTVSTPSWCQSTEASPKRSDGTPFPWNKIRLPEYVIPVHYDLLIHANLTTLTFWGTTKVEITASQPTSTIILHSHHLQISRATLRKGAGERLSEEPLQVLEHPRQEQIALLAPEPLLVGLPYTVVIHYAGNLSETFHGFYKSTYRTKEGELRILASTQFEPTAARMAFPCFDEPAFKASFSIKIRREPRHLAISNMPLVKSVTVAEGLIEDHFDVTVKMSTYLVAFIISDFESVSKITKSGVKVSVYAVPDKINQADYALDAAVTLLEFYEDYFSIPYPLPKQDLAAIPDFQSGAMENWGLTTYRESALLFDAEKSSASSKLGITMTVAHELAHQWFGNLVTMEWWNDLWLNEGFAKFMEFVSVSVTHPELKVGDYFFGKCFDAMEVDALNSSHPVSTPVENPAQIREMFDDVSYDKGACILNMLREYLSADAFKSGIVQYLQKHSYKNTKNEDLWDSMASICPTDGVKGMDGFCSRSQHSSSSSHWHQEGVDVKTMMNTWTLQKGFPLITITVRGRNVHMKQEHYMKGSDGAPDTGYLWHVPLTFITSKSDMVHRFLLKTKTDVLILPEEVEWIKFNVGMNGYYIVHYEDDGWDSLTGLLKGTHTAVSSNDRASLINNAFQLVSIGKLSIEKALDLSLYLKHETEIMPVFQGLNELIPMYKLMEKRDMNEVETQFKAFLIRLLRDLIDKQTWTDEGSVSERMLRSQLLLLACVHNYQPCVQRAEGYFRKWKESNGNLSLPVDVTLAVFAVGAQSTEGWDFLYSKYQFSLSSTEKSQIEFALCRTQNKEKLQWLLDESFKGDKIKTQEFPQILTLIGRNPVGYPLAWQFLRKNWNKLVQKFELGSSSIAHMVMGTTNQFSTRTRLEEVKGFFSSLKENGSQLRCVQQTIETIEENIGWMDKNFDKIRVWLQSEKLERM
Ecoli rRNA inh = inhibitors of bacterial rRNA selective over humanized ribosomes; E. coli WT GFP vs humanized-ribosome RFP mutants, fluorescence, 24 h; hits give low values; DMSO median 0, no signal -100; GFP signal change (wild-type ribosome), % (concentration not given with the values); 350,000 compounds, 1.6% hits; AID 720706;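 active = significant combined selectivity score with lowered wild-type GFP, culture density cut under 30%, mutant RFP and density less affected; inactive = any of these conditions unmet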
Each line names hits and unclear results; the compound was inactive in the other large screens; ! = a repeat was not active. Only some compounds are listed: those with a hit (about 3.4% of all), similar ones and a draw of the others.

COc1ccc(S(=O)(=O)N(C)C[C@H]2Oc3ccc(NC(=O)Nc4ccc(F)cc4)cc3C(=O)N([C@H](C)CO)C[C@@H]2C)cc1	none
CC1CC(C)CN(C(=O)c2ccc(-c3ccc([N+](=O)[O-])cc3)o2)C1 (centres undefined)	Ecoli rRNA inh -20.9
CCCCNC(=O)CSc1nc(CCC)nc2ccccc12	none
O=C(C1Cc2ccccc2CN1S(=O)(=O)c1ccc(F)cc1)N1CCOCC1 (centres undefined)	SIRT5 inh 25 (no result: E-sel inducer)
CN1c2ccc(-c3cccc(F)c3)cc2[C@@H]2[C@@H](CCN2S(=O)(=O)c2cccc(F)c2)[C@@H]1CO	none
COc1ccc(CNC(=O)CN(C)CC(=O)Nc2ccccc2Br)cc1	none
COC(=O)c1ccc2nc(-c3ccc(OC)c(OC)c3)c(Cc3ccccc3C(F)(F)F)n2c1	SIRT5 inh 21.7
COc1cc(OC)c(OC)cc1/C=C/c1cc(C(=O)O)c2ccccc2n1	Ecoli rRNA inh -30 (no result: ERAP1 inh)
C[C@@H]1CCCCO[C@H](CN(C)Cc2ccccc2)[C@H](C)CN([C@H](C)CO)C(=O)c2cc(NC(=O)CCC(F)(F)F)ccc2O1	SIRT5 inh 19.4
C[C@H](CO)N1C[C@H](C)[C@H](CN(C)Cc2ccc(C(F)(F)F)cc2)Oc2ccc(NC(=O)CCN3CCOCC3)cc2C1=O	none
C(=N\Nc1nc2ccccc2[nH]1)/c1cccc2cccnc12	Ecoli rRNA inh -53 (no result: MLL AF4-AF9 inh, E-sel inducer)
Cc1ccc(S(=O)(=O)N(C)C[C@H]2OCCCC[C@@H](C)Oc3ccc(NS(=O)(=O)c4ccc(Cl)cc4)cc3C(=O)N([C@H](C)CO)C[C@H]2C)cc1	SIRT5 inh 29
O=C(NNC(=O)c1ccc(Cl)cc1Cl)c1cnccn1	Ecoli rRNA inh -35
COc1ccc(S(=O)(=O)N(C)C[C@@H]2Oc3ccc(NC(=O)Nc4ccc(F)cc4)cc3C(=O)N([C@H](C)CO)C[C@@H]2C)cc1	SIRT5 inh 18.2
CSc1nsc(N/N=C/c2ccccc2)c1C#N	Ecoli rRNA inh -22.5 (no result: E-sel inducer)
COc1ccccc1NC(=O)C1CC(O)CN1C(=O)Oc1ccccc1 (centres undefined)	none (no result: SIRT5 inh)
COc1cc(C(=O)N/N=C/c2cccc(Oc3ccccc3)c2)ccc1O	none
COc1ccc(Cl)cc1NC(=S)NNC(=O)c1cccs1	Ecoli rRNA inh -32 (no result: SIRT5 inh, ERAP1 inh)
CN(C)CC(=O)N1[C@H](CO)[C@@H](c2ccccc2)C12CN(C(=O)c1cccc(F)c1)C2	none
O=C(CN1C(=O)NC2(CCCc3ccccc32)C1=O)c1ccc(Br)cc1 (centres undefined)	Ecoli rRNA inh -36
Cc1cccc(-c2ccc([C@H]3[C@@H](CO)N4CCCCN(S(=O)(=O)c5ccccc5F)C[C@@H]34)cc2)c1	none (no result: SIRT5 inh, MLL AF4-AF9 inh, S100A4 MyoIIA, ERAP1 inh)
C[C@@H]1CCCCO[C@@H](CN(C)Cc2ccc(C(F)(F)F)cc2)[C@@H](C)CN([C@@H](C)CO)C(=O)c2cc(N(C)C)ccc2O1	none
Cc1ccc(CNC(=O)Cn2cnc(C(=O)Nc3ccc(C)c(C)c3)n2)o1	S100A4 MyoIIA 76
Cc1cccc(NC(=O)CSc2ncnc3c2oc2ccccc23)c1	none
O=C(N/N=C/C(Cl)=C/c1ccccc1)c1ccccn1	Ecoli rRNA inh -15.2
COc1ccc2c3c(n(C)c2c1)[C@H](CO)N(C(=O)c1cnccn1)CC31CCN(C(=O)c2ccncc2)CC1	none
C[C@H](CO)N1C[C@H](C)[C@@H](CN(C)C(=O)Nc2ccc(C(F)(F)F)cc2)OCCCC[C@H](C)Oc2ccc(NS(=O)(=O)c3cccs3)cc2C1=O	none
C[C@H](CO)N1C[C@H](C)[C@@H](CN(C)Cc2ccc(C(F)(F)F)cc2)OCCCC[C@H](C)Oc2ccc(NS(=O)(=O)c3ccc(Cl)cc3)cc2C1=O	SIRT5 inh 18.6
CO[C@@H]1CN(C)C(=O)c2ccc(NS(=O)(=O)c3ccc(Cl)cc3)cc2OC[C@H](C)NC[C@H]1C	none
CN(C)C(=O)C[C@H]1CC[C@H]2[C@@H](COC[C@@H](O)CN2CC2CCOCC2)O1	none
Oc1ccccc1-c1nc2ccccc2nc1-c1ccccc1	none
C[C@H](CO)N1C[C@H](C)[C@H](CN(C)C(=O)CN(C)C)Oc2cc(-c3ccncc3)ccc2S1(=O)=O	S100A4 MyoIIA inconclusive
COc1ccc(CC(=O)OCC(=O)Nc2cccc(Br)c2)cc1	none
C/C(=N/NC(=O)c1ccc(C)s1)c1cccc(NC(=O)c2ccoc2C)c1	SIRT5 inh 17.4
C[C@@H]1CCCCO[C@@H](CN(C)Cc2ccc(C(F)(F)F)cc2)[C@H](C)CN([C@@H](C)CO)C(=O)c2cc(N(C)C)ccc2O1	MLL AF4-AF9 inh 32.3
CCOC(=O)CC1(c2ccc(OC)c(OC)c2)C(=O)c2ccccc2C1=O	Ecoli rRNA inh -27
Cc1ccc(CN2CC(=O)N3[C@@H](CO)[C@H](c4ccc(-c5cccnc5)cc4)[C@@H]3C2)cc1	none
CCOC(=O)CSc1nnc(-c2ccc(OC)cc2)n1CC	none (no result: SIRT5 inh, MLL AF4-AF9 inh, S100A4 MyoIIA, ERAP1 inh, Ecoli rRNA inh)
COc1cccc(C2Oc3ccccc3C3CC(c4cccs4)=NN32)c1 (centres undefined)	Ecoli rRNA inh -29.1
CN(Cc1ccccc1)C(=O)c1[nH]cnc1C(=O)NCc1ccccc1	Ecoli rRNA inh -28.3
O=C1N[C@H](c2ccccc2)COCc2cn(nn2)CC[C@H](Cc2ccc(C(F)(F)F)cc2)C(=O)N[C@H](c2ccccc2)COCc2cn(nn2)CC[C@@H]1Cc1ccc(C(F)(F)F)cc1	none (no result: SIRT5 inh, MLL AF4-AF9 inh, E-sel inducer, S100A4 MyoIIA, ERAP1 inh)
COC(OC)c1ccc(C#N)c(SCc2ccc(C)cc2)n1	Ecoli rRNA inh -29 (no result: E-sel inducer)
C[C@@H]1CN([C@H](C)CO)C(=O)Cc2cc(NS(C)(=O)=O)ccc2O[C@H]1CN(C)Cc1ccc(-c2ccccc2)cc1	none
CCCc1nc(NCCCOCC)c2nnn(Cc3ccccc3)c2n1	SIRT5 inh 16.9
C(=N\Nc1nc2ccccc2[nH]1)/C1CCCCC1	MLL AF4-AF9 inh 26
CO[C@H]1CN(C)C(=O)c2ccc(NC(C)=O)cc2OC[C@@H](C)N(C(=O)c2ccc(F)cc2)C[C@@H]1C	none
C[C@H](CO)N1C[C@H](C)[C@@H](CN(C)Cc2ccc(-c3ccccc3)cc2)Oc2c(NS(=O)(=O)c3ccccc3)cccc2C1=O	SIRT5 inh 15.6!
COC(=O)c1ccc(COc2ccc3c(c2)CCC3)o1	Ecoli rRNA inh -24
Cc1ccc(S(=O)(=O)Nc2cccc3c2O[C@@H](CN(C)Cc2ccc4c(c2)OCO4)[C@@H](C)CN([C@H](C)CO)C3=O)cc1	SIRT5 inh 15.0
COc1ccc(/C=C/c2cc(C(=O)O)c3ccccc3n2)cc1	none (no result: E-sel inducer)
CC(=O)N1CCCCN2[C@@H](CO)[C@H](c3ccc(-c4cccc(C(=O)N(C)C)c4)cc3)[C@@H]2C1	S100A4 MyoIIA 102
COC(=O)c1ccc2nc(-c3ccc(OC)c(OC)c3)c(Cc3ccccc3OC)n2c1	none
CCNC(=O)C[C@H]1CC[C@@H]2[C@@H](COc3ccc(NC(=O)c4cccs4)cc3C(=O)N2C)O1	none
CCn1c2ccccc2c2cc(/C=N/NC(=O)c3ccncc3)ccc21	Ecoli rRNA inh -36 (no result: E-sel inducer)
